Measurements taken from article PMC4532391 (Biochemistry, 2015).
No end group written: not given here.

Key:
[1] = molecular target: T1, αMI-domain (Homo sapiens, UniProt P11215); format: binding
[2] = tested on: U937 monocytic cells; assay: Chemotaxis of U937 cells towards an agarose drop on coverslips; format: cell-based, human; settings: agarose gel with 15 μg/mL LL-37; 2 h at 37 °C
Procedure, shortened: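 U937 cells on 22 × 22 mm coverslips. A 10 μL drop of 1% agarose in HBSS, with LL-37 at 15 μg/mL final, sits ~1.5 mm from one corner; a control agarose drop sits in the opposite corner; both polymerise 5 min. Coverslips are submerged in RPMI 1640/10% FBS. 5 × 10^4 cells are loaded centrally, then 2 h at 37 °C, 5% CO2. Migration photographed at 2 mm intervals (20× objective); blocking variant uses anti-αM mAb 44a.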

[3] = tested on: macrophages isolated from αMβ2-deficient mice; assay: Transwell migration of thioglycolate-elicited peritoneal macrophages; format: cell-based; settings: 90 min, LL-37 1 μg/mL, fMLP 100 nM
Procedure, shortened: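 Thioglycolate-elicited peritoneal monocyte/macrophages from wild-type and αMβ2-deficient mice, purified by anti-F4/80-PE selection. Placed in Transwell inserts with chemoattractant below: LL-37 1 μg/mL or fMLP 100 nM. Allowed to migrate 90 min.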

[4] = tested on: αMβ2 on neutrophils; assay: Flow cytometry of the activation-dependent CBRM1/5 epitope on neutrophils; format: cell-based, human
Procedure, shortened: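 Human blood neutrophils, isolated sterilely, at 10^6 per 0.1 mL in HBSS/0.1% BSA. Exposed 5 min at 22 °C to LL-37 (0.5–10 μg/mL) or fMLP (200 nM). Then Alexa 488-conjugated activation-dependent mAb CBRM1/5, 30 min on ice. Epitope-positive cells counted by flow cytometry. Some samples pretreated with NIF (1 μg/mL) before LL-37 at 4 or 10 μg/mL.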

[5] = tested on: αMβ2-expressing HEK293 cells; assay: Transwell migration of αMβ2-expressing HEK293 cells; format: cell-based; settings: concentration-dependent, 16 h at 37 °C
Procedure, shortened: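 Transwell, 5 μm pores: 3 × 10^5 αMβ2-HEK293 cells in the upper chamber, LL-37 (0.1–2 μg/mL) below, 16 h at 37 °C. Cells on the filter underside are fixed with paraformaldehyde, hematoxylin-stained and counted (mean cells/view ± standard error, ≥3 experiments). Blocking: 15 min pretreatment with 20 μg/mL anti-αM 44a, anti-β2 IB4 or non-inhibitory OKM1, LL-37 at 0.5 μg/mL. Medium-alone control.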

[6] = molecular target: T1, αMI-domain; settings: covalently coupled to the cellulose membrane; cited from earlier work

T1 sequence (P11215 139-331): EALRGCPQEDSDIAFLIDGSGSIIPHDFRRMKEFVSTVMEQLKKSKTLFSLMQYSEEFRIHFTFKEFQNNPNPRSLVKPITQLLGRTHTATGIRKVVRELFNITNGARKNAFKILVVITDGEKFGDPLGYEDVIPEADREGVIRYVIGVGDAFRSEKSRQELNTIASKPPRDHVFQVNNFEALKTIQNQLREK

CC(C)C[C@H](NC(=O)[C@H](CC(C)C)NC(=O)[C@H](CCCNC(=N)N)NC(=O)[C@@H](N)CC(N)=O)C(=O)N[C@@H](CC(C)C)C(=O)N[C@H](C(=O)NCC(=O)O)[C@@H](C)O [NRLLLTG]
IC50 [1]: 110 ± 16 µM

ARLPIWF [ARLPIWF]
IC50 [1]: 17 ± 3 µM

GRLPMPW [GRLPMPW]
IC50 [1]: 36 ± 7 µM

LLGDFFRKSKEKIGKEFKRIVQRIKDFLRNLVPRTES [LL-37]
chemotactic response of U937 cells [2]: induced a chemotactic response | migration of macrophages from αMβ2-deficient mice [3]: did not induce migration | number of cells expressing the activation epitope compared with fMLP ([4]; 10 μg/mL LL-37 versus fMLP 200 nM): slightly higher | expression of the CBRM1/5 activation epitope on neutrophils ([4]; LL-37 0.5–10 μg/mL, 5 min at 22 °C, mAb CBRM1/5-Alexa 488, FACS): induced expression of the CBRM1/5 epitope in a concentration-dependent manner | LL-37 concentrations at which migration occurred [5]: 0.1 to 2 µg/mL

LQLRFPRFV [LQLRFPRFV]
IC50 [1]: 10.5 ± 1.6 µM

QVLRIRKRA [QVLRIRKRA]
IC50 [1]: 8.4 ± 0.5 µM

RKLRSLWRR [RKLRSLWRR]
IC50 [1]: 2.5 ± 0.2 µM

SSVKKYRPKYCGS [CCN1-H2]
αMI-domain binding of the cellulose-coupled peptide [6]: bound the αMI-domain

SVNKYRGTAGNA [SVNKYRGTAGNA]
IC50 [1]: 93 ± 11 µM

TMKIIPFNRLTIG [P2-C]
IC50 [1]: 30 ± 2.5 µM

YSMKKTTMKIIPFNRLTIG [P2]
αMI-domain binding of the cellulose-coupled peptide [6]: bound the αMI-domain

fMLP
migration of macrophages from αMβ2-deficient mice [3]: migrated
